From article PMC9535606 (Journal of Alzheimer's Disease Reports, 2022)

Tests used:
[1] = test system: rat primary cortical neurons; assay: Mitochondrial respiration, Seahorse XF Cell Mito Stress Test; type: cell-based; conditions: 3 mM
How it was run: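 Rat primary cortical neurons on XF96 plates were pretreated with test compound (3 mM) for 24 h. They were then moved to XF assay medium for 1 h at 37 °C without CO2. Oxygen consumption rate was recorded on an XF96 analyser with serial oligomycin, FCCP and rotenone/antimycin A injections. Basal respiration, ATP production, proton leak and spare capacity were derived; mean ± SD, N=3.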

[2] = test system: primary rat cortical neurons; assay: 3-NP-induced neurotoxicity, cell survival by counting Hoechst-stained nuclei; type: cell-based; conditions: for Cell Survival (%): 0.5 mM for 24 h prior to 2.5 mM 3-NP for 24 h, Hoechst, % of control; for viability of cultured cortical neurons exposed to 3-NP: then 2.5 mM 3-NP 24 h
How it was run: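 E18 Sprague-Dawley rat cortical neurons (DIV 7–9) were pretreated with test compound for 24 h, then given 2.5 mM 3-NP for 24 h. Cells were fixed in 4% paraformaldehyde and stained with Hoechst 33342 (1:1000 in PBS, 5–15 min). Nuclei with normal morphology were counted. Survival (%) = mean surviving cells ÷ concurrent control × 100%.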

[3] = test system: rat primary cortical neurons; assay: Aβ25-35-induced cytotoxicity, cell survival with or without MK-801; type: cell-based; conditions: for cell survival rate: 10 μM Aβ25-35 for 2 days, then 1 mM for 4 days; for protective effect against Aβ25-35 in the presence vs absence of MK-801: MK-801 10 μM, SB 1 mM, LiBen 0.5 and 1 mM
[4] = US FDA and JECFA of WHO; cited from earlier work
[5] = test system: primary rat cortical neurons; assay: 3-NP-induced cellular ROS, CellROX fluorescence; type: cell-based; conditions: for ROS level compared with 3-NP-vehicle-treated group: 0.5 mM for 24 h prior to 2.5 mM 3-NP, LiCl p < 0.001, SB p < 0.01, LiBen p < 0.0001
How it was run: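 Primary cortical cultures came from E18 Sprague-Dawley rat cortex and were used at DIV 7–9 (neuron-enriched). Cultures were pretreated with test compound (0, 0.5, 1 or 3 mM) for 24 h, then exposed to 2.5 mM 3-NP for another 24 h. CellROX Green reagent was added, cells were washed with PBS, and ROS were quantified as fluorescence (Ex 485/Em 520 nm), with confocal imaging.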

[6] = Pharmacokinetics of lithium in rat plasma after single oral dose; type: in vivo; conditions: same molarity
How it was run: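 Male Sprague-Dawley rats (240–260 g, n=6/group) were fasted overnight and given a single gavage dose in PBS. Doses were test compound 255.3 mg/kg or sodium benzoate 287.9 mg/kg plus Li2CO3 74.2 mg/kg (equimolar). Jugular blood was drawn from 0 to 24 h into heparinised tubes, and plasma was separated at 2500×g for 15 min at 4 °C. Plasma was digested overnight in 2–5% nitric acid, filtered, and lithium measured by ICP-MS; concentration-time plots were used; mean ± SD.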

[7] = test system: rat primary cortical neurons; assay: Neurogenesis, BrdU/NeuN immunostaining after Aβ25-35; type: cell-based; conditions: p < 0.0001
How it was run: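 Aβ25-35 was pre-aggregated at 37 °C for 24 h and applied to E18 rat cortical cultures on coverslips for 2 days. Medium was then replaced with BrdU labelling solution plus test compound for 4 days at 37 °C. Cells were fixed in PFA, blocked in 2% BSA, permeabilised with 0.03% Triton X-100 and treated with 2 N HCl. They were stained for BrdU (1:250), NeuN (1:300) and Hoechst. Triple-positive cells were expressed as % of untreated control; mean ± SD, N=3, one-way ANOVA with Student-Newman-Keuls.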

[8] = test system: WT mice; assay: Chronic administration safety observations in WT mice; type: in vivo, mouse
How it was run: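 Wild-type littermates dosed i.p. once daily from 5 months of age for 8 months with test compound in 0.9% saline (n = 27) or saline vehicle (n = 23). Dose 256 mg/kg/day for 5 months, then 200 mg/kg/day. Barnes maze at 5, 7, 10 and 13 months, scored as probe-trial target-quadrant time over total exploring time. Body weight and survival followed to 16 months.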

[9] = test system: APP/PS1 mice; assay: Prepulse inhibition, sensorimotor gating; type: in vivo, mouse
How it was run: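 In APP/PS1 mice and WT littermates, test compound in 0.9% saline was given i.p. once daily from 5 months of age. The dose was 256 mg/kg/day for 5 months, then lowered to 200 mg/kg/day. Saline-vehicle groups served as controls. Behavioural testing took place at 5 (pre-dose), 7, 10 and 13 months of age.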

[10] = test system: APP/PS1 mice; assay: Amyloid plaque number in brain, Congo red staining; type: in vivo, mouse; conditions: APP/PS1 mice at 16 months of age, AD/LiBen vs AD/Veh; p < 0.05
[11] = test system: rat primary cortical neuronal culture; assay: Oxygen glucose deprivation; type: cell-based
How it was run: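 For OGD, rat cortical cultures were rinsed into glucose- and pyruvate-free Neurobasal-A and held 1 h at 37 °C/5% CO2. They were then kept under 95% N2/5% CO2 (about 1.0% O2) for 4 h. Test compound was present either for the whole 53 h (0–5 mM) or only for 48 h post-OGD (0–3 mM). Viability was measured by MTT as % of the normoxic untreated control.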

[12] = 24 h, compared with SB or LiCl treatment

Compound: O=C([O-])c1ccccc1.[Na+] [SB, Sodium benzoate]
- spare respiratory capacity ([1]; 24 h pre-treatment): less effective than LiBen
- Cell Survival (%) [2]: 67.1%
- cell survival rate [3]: 70.7%
- protective effect against Aβ25-35 in the presence vs absence of MK-801 [3]: blocked by MK-801
- acceptable daily intake level [4]: 5 mg/kg body weight
- ROS level compared with 3-NP-vehicle-treated group [5]: significant decreases

Compound: O=C(O)CC[N+](=O)[O-] [3-NP, 3-nitropropionic acid, reference compound]
- neuronal cell death ([2]; 3-NP 2.5 mM alone): ~50%
- ROS level (fluorescent intensity) increase compared to control ([5]; 3-NP 2.5 mM, 24 h, p < 0.05): 57.5%

Compound: [Cl-].[Li+] [LiCl, lithium chloride, reference compound]
- spare respiratory capacity ([1]; 24 h pre-treatment): less effective than LiBen
- Cell Survival (%) [2]: 61.5%
- cell survival rate [3]: 74.0%
- ROS level compared with 3-NP-vehicle-treated group [5]: significant decreases

Compound: O=C([O-])c1ccccc1.[Li+] [LiBen, lithium benzoate]
- AUC of lithium compared with the SB + Li2CO3 mixture group [6]: also higher
- Cmax of lithium compared with the SB + Li2CO3 mixture group [6]: significantly higher
- neurogenesis (BrdU+/NeuN+ cells) vs corresponding control ([7]; Aβ25-35 exposure, then 0.5 mM for 4 days): significantly improve neurogenesis
- neurogenesis (BrdU+/NeuN+ cells) vs corresponding control ([7]; No Aβ25-35 exposure, 0.5 mM for 4 days): significantly improve neurogenesis
- ATP production [1, 12]: more reduction
- proton leak [1, 12]: more reduction
- spare respiratory capacity ([1]; 24 h pre-treatment): increasing tendency
- basal oxygen consumption rate ([1]; 24 h pre-treatment, did not reach the significant level): reduced more basal oxygen consumption rate than the other treatment groups
- Cell Survival (%) [2]: 79.0%
- viability of cultured cortical neurons exposed to 3-NP ([2]; LiBen 1 mM 24 h, p < 0.005 vs 3-NP alone): significantly increase
- viability of cultured cortical neurons exposed to 3-NP ([2]; LiBen 3 mM 24 h, p < 0.001 vs 3-NP alone): significantly increase
- viability of cultured cortical neurons in the absence of 3-NP ([2]; LiBen 1 or 3 mM, no 3-NP): the difference was not revealed
- body weight change during the experimental period ([8]; WT mice, chronic administration): without significant body weight change
- survival ([8]; WT mice, chronic administration, termination time point of the experiment): at least 16 months
- toxicity of chronic use ([8]; within the tested dose range (256, later 200 mg/kg/day i.p.)): did not display any toxicity
- improvement of PPI deficit ([9]; APP/PS1 mice at 13 months of age): reached significant level
- prepulse inhibition (PPI) ([9]; APP/PS1 mice, i.p. once daily from 5 months of age, tested at 7, 10, 13 months): normal PPI at all time points
- decrease in number of plaques in cortex [10]: 21.8%
- decrease in number of plaques in hippocampus [10]: 27.8%
- cell survival rate [3]: 85.1%
- protective effect against Aβ25-35 in the presence vs absence of MK-801 [3]: no differences were observed
- OGD-induced cell death / cell viability ([11]; 3 mM LiBen present for 53 hrs of the whole culture period): significantly recovered and comparable to the normoxia group
- cell survival in normoxia group ([11]; 5 mM LiBen, 53 hrs): also reduced
- neuroprotective property under OGD ([11]; 5 mM LiBen, 53 hrs): vanished
- OGD-induced cell death ([11]; LiBen 0.3 to 3 mM added for 48 hrs post-OGD, vs 0 mM group): significantly alleviates OGD-induced cell death
- ROS level compared with 3-NP-vehicle-treated group [5]: much more significant
